According to ChEMBL document CHEMBL1153560, “In vitro activities of doripenem and six comparator drugs against 423 aerobic and anaerobic bacterial isolates from infected diabetic foot wounds” (2008):

What was measured:
Format in all cases: functional
[1] = system: Bacteroides ovatus; assay: Antibacterial activity against Bacteroides ovatus isolated from patient with diabetic foot infection after 44 to 48 hrs by agar dilution method
Procedure, shortened: (§1)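 CLSI M11-A7 agar dilution: serial twofold drug dilutions made on the test day and added to molten agar. Spots of 10^5 CFU were applied by replicator, with drug-free control plates inoculated before and after each set. Incubation was 44 to 48 h at 37°C in an anaerobic chamber. MIC was the lowest concentration giving no growth or a marked change in growth versus controls.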

[2] = system: Anaerococcus tetradius; assay: Antibacterial activity against Anaerococcus tetradius isolated from patient with diabetic foot infection assessed as percent resistant isolates after 44 to 48 hrs by agar dilution method
Procedure, shortened: (§2)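 Agar dilution per CLSI M11-A7. Twofold drug dilutions made on the test day and added to molten agar. Replicator-applied inoculum of 10^5 CFU/spot. Drug-free control plates inoculated before and after each drug set. Incubation at 37°C for 44 to 48 h, anaerobic chamber. MIC taken as the lowest concentration giving no growth or a marked change in growth versus controls.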

[3] = system: Bacteroides fragilis; assay: Antibacterial activity against Bacteroides fragilis isolated from patient with diabetic foot infection assessed as percent resistant isolates after 44 to 48 hrs by agar dilution method; procedure, shortened: as §2
[4] = system: Porphyromonas somerae; assay: Antibacterial activity against Porphyromonas somerae isolated from patient with diabetic foot infection assessed as percent resistant isolates after 44 to 48 hrs by agar dilution method; procedure, shortened: as §2
[5] = system: Anaerococcus prevotii; assay: Antibacterial activity against Anaerococcus prevotii isolated from patient with diabetic foot infection assessed as percent resistant isolates after 44 to 48 hrs by agar dilution method; procedure, shortened: as §2
[6] = system: Anaerococcus prevotii; assay: Antibacterial activity against Anaerococcus prevotii isolated from patient with diabetic foot infection after 44 to 48 hrs by agar dilution method; procedure, shortened: as §1
[7] = system: Bacteroides thetaiotaomicron; assay: Antibacterial activity against Bacteroides thetaiotaomicron isolated from patient with diabetic foot infection after 44 to 48 hrs by agar dilution method; procedure, shortened: as §1
[8] = system: Enterocloster clostridioformis; assay: Antibacterial activity against Clostridium clostridioforme isolated from patient with diabetic foot infection after 44 to 48 hrs by agar dilution method; procedure, shortened: as §1
[9] = system: [Clostridium] innocuum; assay: Antibacterial activity against Clostridium innocuum isolated from patient with diabetic foot infection after 44 to 48 hrs by agar dilution method; procedure, shortened: as §1
[10] = system: Finegoldia magna; assay: Antibacterial activity against Finegoldia magna isolated from patient with diabetic foot infection after 44 to 48 hrs by agar dilution method; procedure, shortened: as §1
[11] = system: Clostridium malenominatum; assay: Antibacterial activity against Clostridium malenominatum isolated from patient with diabetic foot infection after 44 to 48 hrs by agar dilution method; procedure, shortened: as §1
[12] = system: Bacteroides uniformis; assay: Antibacterial activity against Bacteroides uniformis isolated from patient with diabetic foot infection after 44 to 48 hrs by agar dilution method; procedure, shortened: as §1
[13] = system: Peptostreptococcus anaerobius; assay: Antibacterial activity against Peptostreptococcus anaerobius isolated from patient with diabetic foot infection after 44 to 48 hrs by agar dilution method; procedure, shortened: as §1
[14] = system: Parabacteroides distasonis; assay: Antibacterial activity against Parabacteroides distasonis isolated from patient with diabetic foot infection after 44 to 48 hrs by agar dilution method; procedure, shortened: as §1
[15] = system: Cutibacterium acnes; assay: Antibacterial activity against Propionibacterium acnes isolated from patient with diabetic foot infection after 44 to 48 hrs by agar dilution method; procedure, shortened: as §1
[16] = system: Peptostreptococcus anaerobius; assay: Antibacterial activity against Peptostreptococcus anaerobius isolated from patient with diabetic foot infection assessed as percent resistant isolates after 44 to 48 hrs by agar dilution method; procedure, shortened: as §2
[17] = system: Peptoniphilus asaccharolyticus; assay: Antibacterial activity against Peptoniphilus asaccharolyticus isolated from patient with diabetic foot infection assessed as percent resistant isolates after 44 to 48 hrs by agar dilution method; procedure, shortened: as §2
[18] = system: [Clostridium] innocuum; assay: Antibacterial activity against Clostridium innocuum isolated from patient with diabetic foot infection assessed as percent resistant isolates after 44 to 48 hrs by agar dilution method; procedure, shortened: as §2
[19] = system: Phocaeicola vulgatus; assay: Antibacterial activity against Bacteroides vulgatus isolated from patient with diabetic foot infection after 44 to 48 hrs by agar dilution method; procedure, shortened: as §1
[20] = system: Clostridium cadaveris; assay: Antibacterial activity against Clostridium cadaveris isolated from patient with diabetic foot infection after 44 to 48 hrs by agar dilution method; procedure, shortened: as §1
[21] = system: Bacteroides thetaiotaomicron; assay: Antibacterial activity against Bacteroides thetaiotaomicron isolated from patient with diabetic foot infection assessed as percent resistant isolates after 44 to 48 hrs by agar dilution method; procedure, shortened: as §2
[22] = system: Enterocloster clostridioformis; assay: Antibacterial activity against Clostridium clostridioforme isolated from patient with diabetic foot infection assessed as percent resistant isolates after 44 to 48 hrs by agar dilution method; procedure, shortened: as §2
[23] = system: Finegoldia magna; assay: Antibacterial activity against Finegoldia magna isolated from patient with diabetic foot infection assessed as percent resistant isolates after 44 to 48 hrs by agar dilution method; procedure, shortened: as §2
[24] = system: Prevotella bivia; assay: Antibacterial activity against Prevotella bivia isolated from patient with diabetic foot infection assessed as percent resistant isolates after 44 to 48 hrs by agar dilution method; procedure, shortened: as §2
[25] = system: Bacteroides ovatus; assay: Antibacterial activity against Bacteroides ovatus isolated from patient with diabetic foot infection assessed as percent resistant isolates after 44 to 48 hrs by agar dilution method; procedure, shortened: as §2
[26] = system: Bacteroides fragilis; assay: Antibacterial activity against Bacteroides fragilis isolated from patient with diabetic foot infection after 44 to 48 hrs by agar dilution method; procedure, shortened: as §1
[27] = system: Phocaeicola vulgatus; assay: Antibacterial activity against Bacteroides vulgatus isolated from patient with diabetic foot infection assessed as percent resistant isolates after 44 to 48 hrs by agar dilution method; procedure, shortened: as §2
[28] = system: Clostridium malenominatum; assay: Antibacterial activity against Clostridium malenominatum isolated from patient with diabetic foot infection assessed as percent resistant isolates after 44 to 48 hrs by agar dilution method; procedure, shortened: as §2
[29] = system: Parvimonas micra; assay: Antibacterial activity against Peptostreptococcus micros isolated from patient with diabetic foot infection after 44 to 48 hrs by agar dilution method; procedure, shortened: as §1
[30] = system: Parvimonas micra; assay: Antibacterial activity against Peptostreptococcus micros isolated from patient with diabetic foot infection assessed as percent resistant isolates after 44 to 48 hrs by agar dilution method; procedure, shortened: as §2
[31] = system: Anaerococcus tetradius; assay: Antibacterial activity against Anaerococcus tetradius isolated from patient with diabetic foot infection after 44 to 48 hrs by agar dilution method; procedure, shortened: as §1
[32] = system: Bacteroides uniformis; assay: Antibacterial activity against Bacteroides uniformis isolated from patient with diabetic foot infection assessed as percent resistant isolates after 44 to 48 hrs by agar dilution method; procedure, shortened: as §2
[33] = system: Porphyromonas asaccharolytica; assay: Antibacterial activity against Porphyromonas asaccharolyticus isolated from patient with diabetic foot infection after 44 to 48 hrs by agar dilution method; procedure, shortened: as §1
[34] = system: Porphyromonas asaccharolytica; assay: Antibacterial activity against Porphyromonas asaccharolyticus isolated from patient with diabetic foot infection assessed as percent resistant isolates after 44 to 48 hrs by agar dilution method; procedure, shortened: as §2
[35] = system: Clostridium perfringens; assay: Antibacterial activity against Clostridium perfringens isolated from patient with diabetic foot infection after 44 to 48 hrs by agar dilution method; procedure, shortened: as §2
[36] = system: Parabacteroides merdae; assay: Antibacterial activity against Parabacteroides merdae isolated from patient with diabetic foot infection after 44 to 48 hrs by agar dilution method; procedure, shortened: as §1
[37] = system: Porphyromonas somerae; assay: Antibacterial activity against Porphyromonas somerae isolated from patient with diabetic foot infection after 44 to 48 hrs by agar dilution method; procedure, shortened: as §1

CCC[C@@H]1C[C@@H](C(=O)N[C@@H]([C@H]2O[C@H](SC)[C@H](O)[C@@H](O)[C@H]2O)[C@H](C)Cl)N(C)C1 [CLINDAMYCIN]
21%: Activity [24]
18%: Activity [2] | Activity [5]
0%: Activity [16] | Activity [23] | Activity [30]
20%: Activity [21] | Activity [25] | Activity [27] | Activity [32]
16 µg/mL: MIC90 [8] | MIC90 [9] | MIC90 [11] | MIC90 [20]
0.5 µg/mL: MIC50 [8] | MIC50 [9] | MIC50 [10] | MIC50 [11] | MIC90 [13] | MIC50 [20] | MIC50 [26] | MIC90 [29]
0.125 µg/mL: MIC50 [6] | MIC50 [13] | MIC50 [29] | MIC50 [31]
25%: Activity [17]
23%: Activity [18] | Activity [22] | Activity [28]
64 µg/mL: MIC90 [6] | MIC90 [31] | MIC90 [33] | MIC90 [37]
12%: Activity [4] | Activity [34]
2 µg/mL: MIC50 [1] | MIC50 [7] | MIC90 [10] | MIC50 [12] | MIC50 [14] | MIC90 [15] | MIC50 [19] | MIC90 [26] | MIC50 [36]
1 µg/mL: MIC50 [35] | MIC90 [35]
> 64 µg/mL: MIC90 [1] | MIC90 [7] | MIC90 [12] | MIC90 [14] | MIC90 [19] | MIC90 [36]
10%: Activity [3]
≤ 0.03 µg/mL: MIC50 [15] | MIC50 [33] | MIC50 [37]
